The source made the active and inactive calls.
Legend:
[1] = target: T1, Tyrosyl-DNA phosphodiesterase 2 (Homo sapiens, UniProt O95551); experiment: Inhibition of recombinant human TDP2 using 18-mer single stranded oligonucleotide DNA as substrate incubated for 15 mins by PAGE assay
T1 sequence (O95551 whole entry): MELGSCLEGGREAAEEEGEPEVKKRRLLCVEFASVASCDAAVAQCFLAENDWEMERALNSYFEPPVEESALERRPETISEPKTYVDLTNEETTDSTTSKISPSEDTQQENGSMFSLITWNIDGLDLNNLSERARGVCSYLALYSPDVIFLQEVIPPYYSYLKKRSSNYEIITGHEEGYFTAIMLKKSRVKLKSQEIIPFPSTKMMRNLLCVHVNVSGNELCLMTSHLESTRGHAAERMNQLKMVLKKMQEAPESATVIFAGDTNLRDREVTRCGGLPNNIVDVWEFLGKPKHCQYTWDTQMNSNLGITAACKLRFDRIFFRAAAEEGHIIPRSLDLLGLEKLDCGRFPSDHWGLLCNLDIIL
Procedure, shortened: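 1 nM TY18 substrate (α³²P-cordycepin-3′-labelled 18-mer ssDNA) with 25 pM recombinant human TDP2, 15 min at room temperature in LMP2 buffer (pH 7.5, 5 mM MgCl₂). Dose–response at 1.4, 4.1, 12.3, 37, 111 μM, resolved on gels. IC50 is mean ± SD of at least three independent experiments.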

[2] = target: T1, Tyrosyl-DNA phosphodiesterase 2; experiment: Inhibition of human TDP2 expressed in DT40 cells (TDP2-knockout) using 18-mer single stranded oligonucleotide DNA as substrate incubated for 15 mins by PAGE assay
Procedure, shortened: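 Extract from 1 × 10⁷ TDP2−/− DT40 cells complemented with human TDP2, prepared as the TDP1 extracts. 1 nM TY18 substrate (α³²P-cordycepin-3′-labelled 18-mer) with 5 μg/mL extract ± inhibitor, 15 min at room temperature. Products resolved on gel.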

[3] = target: T2, Tyrosyl-DNA phosphodiesterase 1 (Homo sapiens, UniProt Q9NUW8); experiment: Inhibition of recombinant TDP1 (unknown origin) using 5'-[32P]-labeled single stranded oligonucleotide DNA containing 3'-phophotyrosine (N14Y) as substrate at 111 uM incubated for 15 mins by PAGE assay
[4] = Cytotoxicity against chicken DT40 knockout cells expressing human TDP2 after 72 hrs by ATPlite assay; type: functional; conditions: Gallus gallus, DT40, 72 h
Procedure, shortened: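 DT40 cells lacking endogenous TDP2 and complemented with human TDP2, following an earlier protocol. For synergy, the compound was combined with different etoposide concentrations.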

Gallus gallus = organism: Gallus gallus; experiment: Potentiation of ETP-induced cytotoxicity against chicken DT40 knockout cells expressing human TDP2 after 72 hrs by ATPlite assay; type: functional, cell-based
Procedure, shortened: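 DT40 cells lacking endogenous TDP2 and complemented with human TDP2, following an earlier protocol. CC90 is the concentration killing 90% of cells, measured without etoposide. For synergy, the compound was combined with different etoposide concentrations.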

[5] = target: T2, Tyrosyl-DNA phosphodiesterase 1; experiment: Inhibition of human TDP1 expressed in DT40 cells (TDP1-knockout) using N14Y single stranded oligonucleotide DNA as substrate incubated for 15 mins by PAGE assay
[6] = target: T2, Tyrosyl-DNA phosphodiesterase 1; experiment: Inhibition of recombinant TDP1 (unknown origin) using 5'-[32P]-labeled single stranded oligonucleotide DNA containing 3'-phophotyrosine (N14Y) as substrate incubated for 15 mins by PAGE assay

T2 sequence (Q9NUW8 whole entry): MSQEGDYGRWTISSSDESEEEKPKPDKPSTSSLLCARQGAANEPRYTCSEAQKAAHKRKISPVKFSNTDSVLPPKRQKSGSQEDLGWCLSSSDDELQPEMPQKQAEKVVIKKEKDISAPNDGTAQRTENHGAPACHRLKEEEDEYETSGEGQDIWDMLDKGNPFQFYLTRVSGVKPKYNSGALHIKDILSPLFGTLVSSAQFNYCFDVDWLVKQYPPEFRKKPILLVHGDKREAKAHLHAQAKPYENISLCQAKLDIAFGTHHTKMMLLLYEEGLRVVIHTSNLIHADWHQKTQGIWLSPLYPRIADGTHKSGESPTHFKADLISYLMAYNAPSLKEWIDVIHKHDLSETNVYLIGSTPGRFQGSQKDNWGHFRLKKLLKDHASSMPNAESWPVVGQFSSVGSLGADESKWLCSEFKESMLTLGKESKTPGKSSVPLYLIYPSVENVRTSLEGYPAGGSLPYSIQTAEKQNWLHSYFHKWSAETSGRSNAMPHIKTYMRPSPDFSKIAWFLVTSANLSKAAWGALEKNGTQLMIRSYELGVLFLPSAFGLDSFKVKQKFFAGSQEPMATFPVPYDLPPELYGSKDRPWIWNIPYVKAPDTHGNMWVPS

SMILES	IC50 [1]	IC50 [2]	inhibition [3]	IC50 [5]	IC50 [6]	CC90 [4]	Activity (Gallus gallus)
O=C1Cc2cc(-c3cccnc3)ccc2C(=O)N1	16 µM	23 µM	inactive				
O=C1Cc2cc(-c3ccccc3C(=O)O)ccc2C(=O)N1	> 111 µM		inactive				
O=C1Cc2ccc(-c3ccco3)cc2C(=O)N1	13 µM	50 µM	inactive				
O=C1Cc2cc(Cc3ccccc3)ccc2C(=O)N1	> 111 µM		inactive				
O=C1Cc2cccc(-c3cccc([N+](=O)[O-])c3)c2C(=O)N1	19 µM		inactive				
O=C1Cc2cc([N+](=O)[O-])ccc2C(=O)N1	19 µM		inactive				
NC(=O)c1cccc(-c2ccc3c(c2)CC(=O)NC3=O)c1	16 µM		inactive				
O=C1Cc2ccc(-c3ccc(O)cc3)cc2C(=O)N1	14 µM		inactive				
O=C1Cc2ccc(-c3cccc(O)c3)cc2C(=O)N1	15 µM		inactive				
O=C1Cc2cc(-c3cccc(O)c3)ccc2C(=O)N1	13 µM	35 µM	inactive				
CCOC(=O)C1C(=O)NC(=O)c2ccc(Br)cc21 (configuration not stated)	14 µM		inactive				
O=C1NC(=O)c2ccc(Br)c3cccc1c23	> 111 µM		inactive				
Nc1c2c(nn1-c1ccc(F)cc1)CC(=O)NC2=O	> 111 µM		inactive				
Nc1cccc(-c2ccc3c(c2)C(=O)NC(=O)C3)c1	> 111 µM		inactive				
Nc1c2c(nn1-c1ccccn1)CC(=O)NC2=O	> 111 µM		inactive				
O=C1Cc2c(cccc2-c2cccc([N+](=O)[O-])c2)C(=O)N1	> 37 µM		inactive				
O=C1Cc2ccc(-c3cccnc3)cc2C(=O)N1	20 µM		inactive				
O=c1[nH]c(=O)c2ccc(-c3ccccc3)cc2[nH]1	> 111 µM		inactive				
O=C1Cc2c(Br)cccc2C(=O)N1	> 37 µM		inactive				
O=C1Cc2ccccc2C(=O)N1	25 µM		inactive				

SMILES	IC50 [1]	IC50 [2]	inhibition [3]	IC50 [5]	IC50 [6]	CC90 [4]	Activity (Gallus gallus)
CC(=O)Nc1c2c(nn1-c1ccccc1)CC(=O)NC2=O	> 111 µM		inactive				
Nc1c2c(nn1-c1ccccc1)CC(=O)NC2=O	> 111 µM		inactive				
Nc1ccc(-c2ccc3c(c2)CC(=O)NC3=O)cc1	36 µM	40 µM	inactive				
O=C1Cc2cc(-c3ccc(C(=O)O)cc3)ccc2C(=O)N1	30 µM		inactive				
O=C1Cc2cc(Br)ccc2C(=O)N1	11 µM		inactive				
O=C1Cc2cccc(-c3cccc(O)c3)c2C(=O)N1	26 µM		inactive				
O=C1NC(=O)c2ccc(-c3ccco3)c3cccc1c23	> 111 µM		inactive				
CS(=O)(=O)Nc1cccc(-c2ccc3c(c2)CC(=O)NC3=O)c1	18 µM	25 µM	inactive				
COc1ccc(OC)c(-c2ccc3c(c2)CC(=O)NC3=O)c1	16 µM		inactive				
O=C1Cc2ccc(-c3ccco3)cc2C(=O)N1O	> 111 µM		inactive				
COc1cccc(OC)c1-c1ccc2c(c1)CC(=O)NC2=O	> 37 µM		inactive				
O=C1Cc2cc(-c3ccccc3)ccc2C(=O)N1	23 µM	> 111 µM	inactive				
O=C1Cc2cc(C(=O)O)ccc2C(=O)N1	> 111 µM		inactive				
O=C1Cc2c(cccc2-c2ccco2)C(=O)N1	> 111 µM		inactive				
O=C1Cc2cc(-c3ccco3)ccc2C(=O)N1O	> 111 µM				> 111 µM		
O=C1Cc2cc(-c3cccc(-c4ccccc4)c3)ccc2C(=O)N1	> 111 µM		inactive				
O=C1Cc2cc(-c3cccc(C(=O)O)c3)ccc2C(=O)N1	21 µM	42 µM	inactive				
Nc1cccc(-c2ccc3c(c2)CC(=O)NC3=O)c1	42 µM	55 µM	inactive				
O=C1Cc2cc(C(=O)c3cccc([N+](=O)[O-])c3)ccc2C(=O)N1	11 µM		inactive				

Second part, led by results:

IC50 [1]	IC50 [2]	inhibition [3]	IC50 [5]	IC50 [6]	SMILES	CC90 [4]	Activity (Gallus gallus)
3 µM	4.3 µM	inactive			COc1ccc(-c2ccc3c(c2)CC(=O)NC3=O)cc1F		
10 µM	25 µM	inactive			O=C1Cc2cc(-c3cccc([N+](=O)[O-])c3)ccc2C(=O)N1		
11 µM		inactive			C=CC(=O)Nc1cccc(-c2ccc3c(c2)C(=O)NC(=O)C3)c1		
6.4 µM	4.5 µM	inactive			O=C1Cc2cc(-c3ccc(Cl)cc3)ccc2C(=O)N1		
10 µM		inactive			C=CC(=O)Nc1ccc(-c2ccc3c(c2)CC(=O)NC3=O)cc1		
7.6 µM	9.3 µM	inactive			O=C1Cc2cc(I)ccc2C(=O)N1	9.5 µM	inactive
5.4 µM		inactive			O=C1Cc2ccc(C(=O)c3cccc([N+](=O)[O-])c3)cc2C(=O)N1		
9.8 µM		inactive			O=C1Cc2ccc(I)cc2C(=O)N1		
4.5 µM	5.5 µM	inactive			O=C1Cc2cc(-c3ccc(F)cc3F)ccc2C(=O)N1		
4.5 µM		inactive			CS(=O)(=O)Nc1cccc(-c2ccc3c(c2)C(=O)NC(=O)C3)c1		
5.6 µM	3.3 µM	inactive			O=C1Cc2cc(-c3cccc(Cl)c3)ccc2C(=O)N1		
1.9 µM	2.2 µM	inactive			CS(=O)(=O)Nc1ccc(-c2ccc3c(c2)CC(=O)NC3=O)cc1		
5.5 µM	15 µM	inactive			CC(=O)c1cccc(-c2ccc3c(c2)CC(=O)NC3=O)c1		
1.7 µM	3.2 µM	inactive			O=C1Cc2ccc(-c3cccc(Cl)c3)cc2C(=O)N1		
10 µM	25 µM		> 111 µM	> 111 µM	O=C1Cc2cc(-c3ccco3)ccc2C(=O)N1		inactive
3.2 µM	2.7 µM	inactive			O=C1Cc2cc(-c3ccc(C(F)(F)F)cc3)ccc2C(=O)N1		
11 µM		inactive			O=C1Cc2ccc(-c3cccc([N+](=O)[O-])c3)cc2C(=O)N1		
5.1 µM	11 µM	inactive			O=C1Cc2cc(-c3nc4ccccc4s3)ccc2C(=O)N1	12 µM	inactive
4.1 µM	5.3 µM	inactive			O=C1Cc2cc(-c3ccc(F)c(Cl)c3)ccc2C(=O)N1		
9.3 µM	> 111 µM	inactive			O=C1Cc2cc(-c3cnc4ccccc4c3)ccc2C(=O)N1		
7.5 µM	2.6 µM	inactive			O=C1Cc2cccc(I)c2C(=O)N1		
7.1 µM		inactive			O=C1Cc2ccc(-c3ccc(Br)cc3)cc2C(=O)N1		
3 µM	5.2 µM	inactive			O=C1Cc2ccc(C(=O)O)cc2C(=O)N1	> 50 µM	inactive
8 µM	6.5 µM	inactive			O=C1Cc2cc(-c3cccc(Br)c3)ccc2C(=O)N1		
7 µM	3.5 µM	inactive			O=C1Cc2cc(C(F)(F)F)ccc2C(=O)N1		
